{"data": "Measured values collected from several papers", "target": "Glycogen synthase kinase-3 beta (GSK3B, Homo sapiens, UniProt P49841)", "action": "inhibitor", "note": "Protocols differ between the studies behind these lines."}
{"SMILES": "CCCS(=O)(=O)Nc1ccc(F)c(C(=O)c2c[nH]c3ncc(-c4ccc(Cl)cc4)cc23)c1F", "assay": "enzyme activity", "conditions": "1 µM", "inhibition [%]": "< 20"}
{"SMILES": "CC(C)NCC(O)c1ccc(NS(C)(=O)=O)cc1 (centres unmarked)", "assay": "enzyme activity, ADP detection", "conditions": "100 µM", "inhibition [%]": 8.4}
{"SMILES": "CN(C)C1CCN(CC#Cc2nn(C3CCCC3)c3nc(NCc4ccccc4)ncc23)C1 (centres unmarked)", "assay": "enzyme activity, FRET", "conditions": "1 µM", "inhibition [%]": -1}
{"SMILES": "CCCCNc1ncc2c(-c3ccc(F)cc3)nn(C[C@H]3CC[C@H](N)CC3)c2n1", "assay": "target engagement in cells, chemoproteomics", "conditions": "20 mM", "inhibition [%]": 4.2}
{"SMILES": "CS(=O)(=O)Nc1cccc(-c2csc(NC(=O)CSc3nc4nccnc4c(=O)n3CCc3ccccc3)n2)c1", "assay": "enzyme activity", "conditions": "10 µM", "inhibition [%]": 2}
{"SMILES": "COc1cc2ncnc(Nc3ccc(Oc4ccccc4)cc3C)c2cc1OC", "assay": "enzyme activity", "conditions": "1 µM", "inhibition [%]": -2}
{"SMILES": "COc1cccc2c(NCc3ccccc3)nc(-n3c(N)nc4ccccc43)nc12", "assay": "target engagement in cells, chemoproteomics", "conditions": "20 mM", "inhibition [%]": 1}
{"SMILES": "Nc1nc(Nc2ccc(S(N)(=O)=O)cc2)sc1C(=O)c1ccccc1[N+](=O)[O-]", "assay": "enzyme activity", "conditions": "0.1 µM", "inhibition [%]": "60 to 66"}
{"SMILES": "Cc1nc(-c2ccc(OCC(C)C)c(C#N)c2)sc1C(=O)O", "assay": "enzyme activity, ADP detection", "conditions": "100 µM", "inhibition [%]": 66.9}
{"SMILES": "CCN(CC)CCNC(=O)c1c(C)[nH]c(/C=C2\\C(=O)Nc3ccc(F)cc32)c1C", "assay": "enzyme activity", "conditions": "10 µM", "inhibition [%]": 3}
{"SMILES": "COc1ccc2c(c1)O[C@H]1c3ccc(OC)cc3OC[C@@H]21", "assay": "enzyme activity, ADP detection", "conditions": "100 µM", "inhibition [%]": 32.9}
{"SMILES": "CC/C(=N\\NC(=O)NCc1cccc(O)c1)c1ccc(O)c(C)c1O", "assay": "enzyme activity", "conditions": "0.1 µM", "inhibition [%]": 8.6}
{"SMILES": "CN1CC(Oc2cnc(C#N)cc2-c2ccn3nc(NC(=O)C4CC4)cc3c2)C1", "assay": "enzyme activity", "conditions": "1 µM", "inhibition [%]": -8}
{"SMILES": "NC(=O)c1cnccn1", "assay": "enzyme activity, ADP detection", "conditions": "100 µM", "inhibition [%]": 7.9}
